Bioassay records (PubChem BioAssay)
Sampled rows, rich in hits. Any-hit rate of the full collection: about 2.9%.
TRPC4 inh = blocks the mouse TRPC4 cation channel. hit rate 0.39% among 300,000. Q9QUQ5. HEK293 TRPC4beta/mu-opioid, DAMGO-evoked Fluo4 calcium flux; stronger effect = lower value. B-score at 10 µM;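 active means B-score over 3 SD under the library average, no early fluorescence shift, positive overall ratio signal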
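Material: HEK293 cells with stable TRPC4beta plus mu-opioid receptor expression / Probe or stimulus: DAMGO in two steps, submaximal then maximal / Compound: single concentration per test compound / Technique: kinetic Fluo4 fluorescence imaging of calcium influx / Read-out: per-well B score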
TRPC6 activator = mouse TRPC6 channel activation. Q61143. HEK293-TRPC6 membrane potential dye fluorescence; stronger effect = higher value. B-score at 10 µM. hit rate 0.13% among 310,000. AID 2550;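 active means B-score of the integrated fluorescence ratio above library mean plus 3 SD, and starting fluorescence ratio within library mean plus 5 SD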;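 further: higher score means more depolarization so channel activation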
TRPC4 act = activators of mouse TRPC4 channel; Q9QUQ5; B-score at 10 µM; HEK293 TRPC4beta/mu-opioid, Fluo4 calcium fluorescence; stronger effect = higher value; hit rate 0.49% among 310,000;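 active means B-score above 5 SD of library B-scores, and initial fluorescence ratio not above library mean plus 5 SD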;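 further: positive B-score marks a calcium rise read as TRPC4 activation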
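System – HEK293 cells stably co-expressing mouse TRPC4beta and mu-opioid receptor · Signal – Fluo4 calcium-sensitive dye fluorescence, kinetic, 1 Hz baseline · Benchmarks – buffer (low) and maximal DAMGO (high) · Read-out – B score of integrated fluorescence ratio per well · Incubation – dye loading 45 min room temperature, 110 s kinetic read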
TRPC6 inhibitor = mouse TRPC6 channel inhibition; B-score at 10 µM; hit rate 1.1% among 310,000; AID 2553; HEK293-TRPC6, membrane potential dye, ACh-evoked depolarization; stronger effect = lower value;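 active means B-score under library mean minus 3 SD, initial fluorescence not abnormally high, positive integrated signal ratio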;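 further: B-score derived from integrated fluorescence ratio over the kinetic read; more negative B-score means stronger inhibition of depolarization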
Kir21 inh = Kir2.1 (mouse) channel inhibition; B-score at 10 µM; P35561; HEK293-Kir2.1, FluxOR thallium flux fluorescence; stronger effect = lower value; hit rate 0.85% among 310,000;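 active means fluorescence ratio B-score at or below minus 3 SD of library scores, with starting-brightness B-score within 2 SD, cut at about -4.2 in these data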;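 further: channel flux triggered by added potassium and thallium sulfate stimulus; B-score of peak minus minimum fluorescence over baseline after thallium stimulus; more negative B-score means stronger Kir2.1 block with less thallium influx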
TRPC4 PAM = TRPC4 (mouse) allosteric potentiation | hit rate 0.42% among 310,000 | B-score at 10 µM | HEK293 TRPC4beta/mu-opioid, DAMGO EC20, Fluo-4 Ca2+ flux; stronger effect = higher value | Q9QUQ5;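 active means B-score of calcium response area above 5 SD of library B-scores, with initial fluorescence ratio within 5 SD of library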;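 further: B-score of integrated fluorescence ratio over time as area under calcium response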
Numbers without * were called inactive; i = inactive.

SMILES | TRPC4 inh | TRPC6 activator | TRPC4 act | TRPC6 inhibitor | Kir21 inh | TRPC4 PAM
CN(CC(=O)Nc1ccccc1Cl)C(=O)c1cccc(-n2cccc2)c1 | i | i | i | i | -1.5 | i
O=C(Cc1ccc(Br)cc1)Nc1cccc(Cl)c1 | i | i | i | i | -0.4 | i
Cn1c(=O)cc(OCCCC(=O)NCCCN2CCN(Cc3ccccc3)CC2)c2ccccc21 | i | i | i | i | -0.58 | 25*
Cc1ccc(NC(=O)CSc2nnc(-c3ccco3)c(-c3ccco3)n2)cc1 | i | i | i | i | 0.78 | i
Cc1nc(NC(=O)COC(=O)c2ccc(S(=O)(=O)N3CCc4ccccc4C3)cc2)c(Cl)cc1Cl | i | i | i | i | 0.02 | i
Cc1cc(OCCCn2ccnc2)ccc1[N+](=O)[O-] | i | i | 43* | i | -0.71 | 21*
COC(=O)c1cccc(Nc2c3c(nc4ccccc24)CCC3)c1 | -7* | i | i | i | -0.12 | i
CN(CC(=O)Nc1ccccc1Oc1ccccc1)Cc1ccccc1F | i | i | i | i | -5.1* | i
CCOc1cc(CNC2CCCC2)c(Cl)cc1OCC(=O)Nc1ccccc1 | i | i | i | i | -4.5* | i
c1ccc(Cc2ccc(OCCCNC3CCCC3)cc2)cc1 | i | i | i | i | -8.1* | i
COc1ccc(C2(C)NC(=O)N(CC(=O)NCc3ccccc3F)C2=O)cc1 (configuration not stated) | i | i | i | i | -0.8 | i
Cc1c(C(=O)Nc2ccc(S(=O)(=O)N(C)C3CCN(C)CC3)cc2)oc2c(Cl)cccc12 | i | i | i | i | -5* | i
CN1CCN(CCn2c(=S)[nH]c3ccccc3c2=O)CC1 | i | i | i | i | 2 | i
O=C(N/N=C/c1cn(-c2cccs2)nc1-c1ccccc1)c1ccccc1O | i | i | i | i | -1.5 | i
CCOC(=O)c1c(NC(=O)CCNCc2ccco2)sc2c1CCC2 | i | i | i | i | -17* | 11*
Cn1c(N2CCN(C(=O)Nc3ccc(F)cc3)CC2)nc2ccccc21 | i | i | 88* | i | 0.73 | i
COc1ccc(CCNC(=O)Cn2cnc3c(cnn3C(C)(C)C)c2=O)cc1OC | i | i | i | i | 0.67 | 26*
O=C(NCCN1CCN(c2ccccc2)CC1)c1cccn2c(=O)c3ccccc3nc12 | i | i | i | i | -0.47 | i
COc1ccc(-c2nnn(CC(=O)NCc3ccccc3)n2)cc1OC | i | i | i | i | -0.09 | i
CC1(C)C(=O)NC(=O)N1Cc1ccccc1 | i | i | 76* | i | -0.02 | i
Clc1ccc(OCCNCCc2ccccc2)cc1 | i | i | 98* | i | -1.9 | i
O=C(NCc1ccccc1F)C(=O)NCC1OCCCN1S(=O)(=O)c1cccs1 (configuration not stated) | i | i | i | i | -0.03 | i
CN(C)CCCOc1cccc(Oc2ccccc2)c1 | i | i | i | i | -3 | 12*
CCCS(=O)(=O)N1CCN(Cc2ccc3c(c2)c2ccccc2n3CC)CC1 | i | i | i | i | -5.9* | i
COc1ccc(C(c2nnnn2CCc2ccccc2)N2CCN(C3CCCC3)CC2)cc1 (configuration not stated) | i | i | i | i | -3.8 | i
SMILES | TRPC4 inh | TRPC6 activator | TRPC4 act | TRPC6 inhibitor | Kir21 inh | TRPC4 PAM
CCOc1cccc(OCCCCn2ccnc2)c1 | i | i | 43* | i | -0.54 | i
Cc1cc(C(=O)OCC(=O)NCc2ccco2)c(C)n1-c1ccc(F)cc1 | i | i | i | i | -1.5 | i
COc1ccc(CN(CCC(c2ccccc2)c2ccc(OC(C)C)cc2)C(=O)CCl)cc1OC (configuration not stated) | i | i | i | i | 0.23 | i
O=C(c1ccc(COc2ccccc2Br)o1)N1CCCCCC1 | i | i | i | i | -0.19 | i
CC(=O)O[C@H]1CC[C@@]2(C)C(CCC3C2CC[C@]2(C)OC(=O)CCC32)C1 (some centres not stated) | i | i | i | i | -1.4 | 10*
O=C1CSC(c2ccc(Cl)cc2)N1C1CCCCC1 (configuration not stated) | i | i | i | i | -6.1* | i
CCOP(=O)(c1ccccc1)c1nc(-c2ccccc2C)oc1N1CCCCC1 (configuration not stated) | i | i | i | i | 0.69 | 11*
Cc1ccc(S(=O)(=O)NCCC(=O)Nc2ncccc2O)cc1C | i | i | i | i | -0.39 | i
CN(C)CCN(C(=O)c1cccc2ccccc12)c1nc2cc3c(cc2s1)OCO3 | i | i | 73* | i | 2.1 | i
COCCN(C(=O)Cn1nnc2ccccc21)C(C(=O)NC1CCCC1)c1cc(OC)ccc1OC (configuration not stated) | i | 24* | i | i | 0.87 | i
CCOC(=O)c1c(NC(NC(C)=O)C(Cl)(Cl)Cl)sc2c1CCCC2 (configuration not stated) | i | i | i | i | -0.03 | 21*
CCOC(=O)C1=NN(c2ccccc2C)C2=NC(C)=C(C(=O)OC)C(c3cccc(OC)c3)N12 (configuration not stated) | -5* | i | i | i | 2 | i
CS(=O)(=O)NC1c2cccc3cccc(c23)C1N1CCOCC1 (configuration not stated) | i | i | i | i | -1.1 | i
Cc1cc(O)c(-c2cc(O)c(C)cc2O)cc1O | i | i | i | i | -4.8* | i
COC(=O)c1ccccc1S(=O)(=O)Oc1ccc(-c2ccc(C(=O)O)cc2)cc1 | i | i | i | i | 0.47 | i
CN(C)CCCn1c(SCC(=O)N2c3ccccc3Sc3ccccc32)nc2ccccc2c1=O | i | i | i | i | -5.2* | i
O=C(CNCC1CCCO1)N1CCN(S(=O)(=O)c2ccc3ccccc3c2)CC1 (configuration not stated) | i | i | i | i | 0.16 | i
Cn1nc([N+](=O)[O-])c(C(C#N)c2ccccn2)c(Cl)c1=O (configuration not stated) | i | i | i | i | -3 | i
COc1ccc(C2C(C(C)=O)=C(O)C(=O)N2c2ccc(Br)cc2)cc1 (configuration not stated) | -5* | i | i | i | 0.18 | i
CCOC(=O)c1[nH]ncc1CN1CCC(Cc2ccccc2)(C(=O)OCC)CC1 | i | i | i | i | -1 | i
O=c1c2cc(Cl)ccc2nc(-c2ccc([N+](=O)[O-])cc2)n1O | i | i | 45* | i | -0.1 | i
Cc1ccc(S(=O)(=O)N2CCOC2CNC(=O)C(=O)NCCc2ccc(S(N)(=O)=O)cc2)cc1 (configuration not stated) | i | i | i | i | -0.11 | i
Cc1ccc(/C=N\NC(=O)C2COc3cc4ccccc4cc3O2)o1 (configuration not stated) | i | i | 112* | i | 0.11 | i
